ChEMBL document CHEMBL2417388, “Design and synthesis of (4E)-4-(4-substitutedbenzylideneamino)-3-substituted-2,3-dihydro-2-thioxothiazole-5-carbonitrile as novel A2A receptor antagonists” (Bioorg Med Chem, 2013)
The source made the active and inactive calls. The rule behind the calls is not given here.

Key:
HEK293 = assay: Selectivity ratio of Ki for human A1 receptor expressed in HEK293 cell membranes to Ki for human A2A receptor expressed in HEK293 cell membranes; format: cell-based
Adenosine receptor A2a = Adenosine receptor A2a (Homo sapiens, UniProt P29274); assay: Displacement of [3H]ZM241385 from human A2A receptor expressed in HEK293 cell membranes after 60 mins by scintillation counting
Adenosine receptor A1 = molecular target: T1, Adenosine receptor A1 (Homo sapiens, UniProt P30542); assay: Displacement of [3H]DPCPX from human A1 receptor expressed in HEK293 cell membranes after 60 mins by scintillation counting
T1 sequence (P30542 whole entry): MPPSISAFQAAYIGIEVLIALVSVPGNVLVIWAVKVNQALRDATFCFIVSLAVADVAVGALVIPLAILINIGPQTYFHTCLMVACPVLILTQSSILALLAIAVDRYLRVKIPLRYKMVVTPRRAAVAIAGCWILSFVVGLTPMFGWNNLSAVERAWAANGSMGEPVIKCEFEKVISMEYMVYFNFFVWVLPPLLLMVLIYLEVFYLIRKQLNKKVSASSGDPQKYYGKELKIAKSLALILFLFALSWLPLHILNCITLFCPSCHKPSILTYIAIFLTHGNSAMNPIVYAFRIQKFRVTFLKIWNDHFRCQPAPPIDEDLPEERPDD

Mus musculus [1] = assay: Inhibition of haloperidol-induced catalepsy in Swiss albino mouse at 10 mg/kg, ip administered 30 mins prior haloperidol challenge measured after 120 mins; format: functional, organism-based; design: dose 10 mg/kg
Outline: (§1)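 Adult male Swiss albino mice (4–6 weeks, 20–30 g), four per group. Compound given ip at 5–20 mg/kg, with 1% acacia in saline as vehicle control. […] Catalepsy scored over time up to 120 min. Mean ± SEM, n = 4, one-way ANOVA and Kruskal–Wallis test.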

Mus musculus [2] = assay: Inhibition of haloperidol-induced catalepsy in Swiss albino mouse at 5 to 20 mg/kg, ip administered 30 mins prior haloperidol challenge measured after 120 mins; format: functional, organism-based; outline: as §1

Chain of Adenosine receptor A2a (P29274 whole entry): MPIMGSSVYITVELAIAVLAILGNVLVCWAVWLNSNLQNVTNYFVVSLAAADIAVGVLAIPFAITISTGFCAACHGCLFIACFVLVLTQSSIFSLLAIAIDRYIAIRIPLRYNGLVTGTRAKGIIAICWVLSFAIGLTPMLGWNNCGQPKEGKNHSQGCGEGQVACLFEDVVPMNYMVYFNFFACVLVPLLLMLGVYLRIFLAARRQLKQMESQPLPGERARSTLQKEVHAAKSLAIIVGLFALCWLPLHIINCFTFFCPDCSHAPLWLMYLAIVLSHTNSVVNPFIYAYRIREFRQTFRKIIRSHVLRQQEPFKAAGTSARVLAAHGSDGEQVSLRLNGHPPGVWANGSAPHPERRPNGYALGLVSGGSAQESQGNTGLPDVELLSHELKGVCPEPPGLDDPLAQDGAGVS

With `CCCn1c(/N=C/c2ccc(F)cc2)c(C#N)sc1=S` the Ratio Ki (HEK293) was 3390.

For `N#Cc1sc(=S)n(-c2ccccc2)c1/N=C/c1ccc(F)cc1`, the Ratio Ki (HEK293) was 0.13, the Ki (Adenosine receptor A2a) was 0.0047 nM and the Ki (Adenosine receptor A1) was 0.00063 nM.

In the case of `CCCn1c(/N=C/c2ccc(Br)cc2)c(C#N)sc1=S`, the Ratio Ki (HEK293) is reported as 337, the Ki (Adenosine receptor A2a) is reported as 1.8 nM and the Ki (Adenosine receptor A1) is reported as 607 nM.

`CCn1c(/N=C/c2ccc(F)cc2)c(C#N)sc1=S` was tested, and the Ratio Ki (HEK293) was 5.3e-05 and the Ki (Adenosine receptor A1) was 0.00059 nM.

`CCn1c(/N=C/c2ccc(Br)cc2)c(C#N)sc1=S` showed a Ratio Ki (HEK293) of 0.074 and a Ki (Adenosine receptor A1) of 0.00074 nM.

With `N#Cc1sc(=S)n(-c2ccccc2)c1/N=C/c1ccc(Br)cc1` the inhibition (Mus musculus [1]) was “Active” and the inhibition (Mus musculus [2]) was “Active”.

`CCCCn1c(/N=C/c2ccc(Br)cc2)c(C#N)sc1=S` was tested, and the Ratio Ki (HEK293) was 0.013.

In the case of `N#Cc1sc(=S)n(CCc2ccccc2)c1/N=C/c1ccc(F)cc1`, the Ratio Ki (HEK293) is reported as 337, the Ki (Adenosine receptor A2a) is reported as 2.64 nM and the Ki (Adenosine receptor A1) is reported as 889 nM.

`N#Cc1sc(=S)n(CCc2ccccc2)c1/N=C/c1ccc(Br)cc1` gave a Ratio Ki (HEK293) of 3.73, a Ki (Adenosine receptor A2a) of 0.067 nM and a Ki (Adenosine receptor A1) of 0.25 nM.

For `CCCn1c(/N=C/c2ccc(Cl)cc2)c(C#N)sc1=S`, the Ratio Ki (HEK293) was 0.042.

With `N#Cc1sc(=S)n(-c2ccccc2)c1/N=C/c1ccc(Cl)cc1` the Ratio Ki (HEK293) was 2950.

For `Nc1nc2c(cnn2CCc2ccccc2)c2nc(-c3ccco3)nn12`, the inhibition (Mus musculus [1]) was “Active” and the inhibition (Mus musculus [2]) was “Active”.

`CCCCn1c(/N=C/c2ccc(F)cc2)c(C#N)sc1=S` was tested, and the Ratio Ki (HEK293) was 619, the Ki (Adenosine receptor A2a) was 0.027 nM and the Ki (Adenosine receptor A1) was 16.7 nM.

`CCn1c(/N=C/c2ccc(Cl)cc2)c(C#N)sc1=S` gave a Ratio Ki (HEK293) of 13.8, a Ki (Adenosine receptor A2a) of 1.44 nM and a Ki (Adenosine receptor A1) of 19.8 nM.

Work on `CCCCn1c(/N=C/c2ccc(Cl)cc2)c(C#N)sc1=S` yielded a Ratio Ki (HEK293) of 2570.
